Assay results from ChEMBL document CHEMBL2429825, “Structure-activity studies of divin: an inhibitor of bacterial cell division” (ACS Med Chem Lett, 2013).
In brackets after ≈: the same amount, converted by molar mass. Activity calls are given as the source filed them. The calls are words filed in the database; no cut-off is given here.

Experiments:
[1] = system: Caulobacter vibrioides; assay: Antimicrobial activity against Caulobacter crescentus CB15N assessed as cell division arrest after the initiation of midcell constriction at MIC after 17 hrs by phase contrast microscopy; assay type: functional, organism-based
How it was run: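 C. crescentus CB15N cells were incubated with compound for 17 h, then imaged to score cell-division phenotype at the midcell constriction stage.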

[2] = system: Acinetobacter baumannii; assay: Antimicrobial activity against clinical isolates of Acinetobacter baumannii by serial dilution technique; assay type: functional
How it was run: (§1)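 Clinical pathogenic isolates were tested for growth inhibition in M8 medium.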

[3] = system: Escherichia coli; assay: Antimicrobial activity against tolc-defecient Escherichia coli BW25113 after 17 hrs by two-fold serial dilution technique; assay type: functional; conditions: BW25113, 17 h
How it was run: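 MIC by serial dilution following a CLSI protocol. E. coli BW25113 ΔtolC was grown in M8 medium.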

[4] = system: Salmonella typhimurium; assay: Antimicrobial activity against clinical isolates of Salmonella typhimurium by serial dilution technique; assay type: functional, Salmonella enterica subsp. enterica serovar Typhimurium; conditions: Salmonella enterica; how it was run: as §1
[5] = Solubility of the compound by light scattering fluorescence spectrophotometry; assay type: physicochemical
How it was run: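 Solubility was measured in M8 medium containing 2% DMSO by a light-scattering assay.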

[6] = system: Shigella boydii; assay: Antimicrobial activity against clinical isolates of Shigella boydii by serial dilution technique; assay type: functional; how it was run: as §1
[7] = system: Morganella morganii; assay: Antimicrobial activity against clinical isolates of Morganella morganii by serial dilution technique; assay type: functional; how it was run: as §1
[8] = system: Klebsiella aerogenes; assay: Antimicrobial activity against clinical isolates of Enterobacter aerogenes by serial dilution technique; assay type: functional; how it was run: as §1
[9] = system: Caulobacter vibrioides; assay: Antimicrobial activity against Caulobacter crescentus CB15N after 17 hrs by two-fold serial dilution technique; assay type: functional
[10] = system: Vibrio cholerae; assay: Antimicrobial activity against clinical isolates of Vibrio cholerae by serial dilution technique; assay type: functional
[11] = system: Klebsiella pneumoniae; assay: Antimicrobial activity against clinical isolates of Klebsiella pneumoniae by serial dilution technique; assay type: functional; how it was run: as §1
[12] = system: Caulobacter vibrioides; assay: Bacteristatic activity against Caulobacter crescentus CB15N assessed as inhibition of cell growth at 2.5 to 20 uM by plate reader analysis; assay type: functional, organism-based

SMILES | Activity [1] | MIC [3] | solubility kinetic [5] | MIC [9] | further results
Cc1nc2ccccc2n1CCC(=O)N/N=C/c1c(O)ccc2ccccc12 | Active | 12.5 µM (≈ 4.66 µg/mL) | 20 µM (≈ 7.45 µg/mL) | 5 µM (≈ 1.86 µg/mL) | MIC [2]: 50 µM (≈ 18.6 µg/mL); MIC [4]: 50 µM (≈ 18.6 µg/mL); MIC [6]: 50 µM (≈ 18.6 µg/mL); MIC [7]: > 50 µM; MIC [8]: 50 µM (≈ 18.6 µg/mL); MIC [10]: 6 µM (≈ 2.23 µg/mL); MIC [11]: > 50 µM
Cc1nccn1CCC(=O)N/N=C/c1c(O)ccc2ccccc12 | Active | 12.5 µM (≈ 4.03 µg/mL) | 10 µM (≈ 3.22 µg/mL) | 7.5 µM (≈ 2.42 µg/mL) | 
Cc1nc2cc(Cl)c(Cl)cc2n1CCC(=O)N/N=C/c1c(O)ccc2ccccc12 | Active | 6.3 µM (≈ 2.78 µg/mL) | 90 µM (≈ 39.7 µg/mL) | 3.8 µM (≈ 1.68 µg/mL) | MIC [2]: 50 µM (≈ 22.1 µg/mL); Activity [12]: Active; MIC [4]: 25 µM (≈ 11 µg/mL); MIC [6]: 25 µM (≈ 11 µg/mL); MIC [7]: > 50 µM; MIC [8]: 12 µM (≈ 5.3 µg/mL); MIC [10]: 3 µM (≈ 1.32 µg/mL); MIC [11]: 50 µM (≈ 22.1 µg/mL)
Cc1nc2cnccc2n1CCC(=O)N/N=C/c1c(O)ccc2ccccc12 | Active | 12.5 µM (≈ 4.67 µg/mL) | 90 µM (≈ 33.6 µg/mL) | 5 µM (≈ 1.87 µg/mL) | 
[N-]=[N+]=NCc1nc2ccccc2n1CCC(=O)N/N=C/c1c(O)ccc2ccccc12 | Active | 12.5 µM (≈ 5.17 µg/mL) | 20 µM (≈ 8.27 µg/mL) | 5 µM (≈ 2.07 µg/mL) | 
Cc1nc2ccccc2n1CCCC(=O)N/N=C/c1c(O)ccc2ccccc12 | Active | 10 µM (≈ 3.86 µg/mL) | 120 µM (≈ 46.4 µg/mL) | 5 µM (≈ 1.93 µg/mL) | 
Cc1nc2ccccc2n1CCC(=O)N/N=C/c1cccc2ccccc12 |  | 50 µM (≈ 17.8 µg/mL) |  | > 20 µM | 
C/C(=N\NC(=O)CCn1c(C)nc2ccccc21)c1c(O)ccc2ccccc12 |  | > 50 µM |  | > 20 µM | 
O=C(CCn1cnc2ccccc21)N/N=C/c1c(O)ccc2ccccc12 | Active | 12.5 µM (≈ 4.48 µg/mL) | 30 µM (≈ 10.8 µg/mL) | 7.5 µM (≈ 2.69 µg/mL) | 
Cc1nc2ccccc2n1CCC(=O)N/N=C/c1c(O)ccc2cc(O)ccc12 |  | 12.5 µM (≈ 4.86 µg/mL) |  | 5 µM (≈ 1.94 µg/mL) | 
COc1ccc2ccccc2c1/C=N/NC(=O)CCn1c(C(F)(F)F)nc2ccccc21 |  | > 50 µM |  | > 20 µM | 
Cc1nc2ccccc2n1CCC(=O)N/N=C/c1ccc(N(C)C)c2ccccc12 |  | > 50 µM |  | > 20 µM | 
Cc1nc2ccccc2n1CCC(=O)NNCc1c(O)ccc2ccccc12 |  | 50 µM (≈ 18.7 µg/mL) |  | 40 µM (≈ 15 µg/mL) | 
COc1ccc2ccccc2c1/C=N/NC(=O)CCn1c(C)nc2ccccc21 |  | > 50 µM |  | > 20 µM | 
CN(C)Cc1nc2ccccc2n1CCC(=O)N/N=C/c1c(O)ccc2ccccc12 |  | 12.5 µM (≈ 5.19 µg/mL) | 90 µM (≈ 37.4 µg/mL) | 5 µM (≈ 2.08 µg/mL) | 
Cc1nc2ccccc2n1CCC(=O)N/N=C/c1ccccc1O |  | 50 µM (≈ 16.1 µg/mL) |  | 15 µM (≈ 4.84 µg/mL) | 
Cc1nc2cc(Cl)ccc2n1CCC(=O)N/N=C/c1c(O)ccc2ccccc12 | Active | 7.5 µM (≈ 3.05 µg/mL) | 210 µM (≈ 85.4 µg/mL) | 5 µM (≈ 2.03 µg/mL) | Activity [12]: Active
Cc1nc2ccccc2n1CCC(=O)N/N=C/c1ccc(F)c2ccccc12 |  | > 50 µM |  | > 20 µM | 
Cc1nc2ccncc2n1CCC(=O)N/N=C/c1c(O)ccc2ccccc12 |  | 25 µM (≈ 9.34 µg/mL) |  | 10 µM (≈ 3.73 µg/mL) | 
Cc1nc2ccccc2n1CC(=O)N/N=C/c1c(O)ccc2ccccc12 |  | 25 µM (≈ 8.96 µg/mL) | 20 µM (≈ 7.17 µg/mL) | 5 µM (≈ 1.79 µg/mL) | 
CC(=O)Oc1ccc2ccccc2c1/C=N/N(C(C)=O)C(=O)CCn1c(C)nc2ccccc21 |  | 50 µM (≈ 22.8 µg/mL) |  | > 40 µM | 
C=CCOc1ccc2ccccc2c1/C=N/NC(=O)CCn1c(C)nc2ccccc21 |  | > 50 µM |  | > 20 µM | 
Cc1nc2ccccc2n1CCC(=O)N/N=C/c1ccc(O)c2ccccc12 |  | > 50 µM |  | > 20 µM | 
O=C(CCn1c(C(F)(F)F)nc2ccccc21)N/N=C/c1c(O)ccc2ccccc12 |  | > 50 µM | 30 µM (≈ 12.8 µg/mL) | 7.5 µM (≈ 3.2 µg/mL) | 
Cc1nc2ccccc2n1CCC(=O)N/N=C/c1ccccc1F |  | > 50 µM |  | > 20 µM | 
